pEC50, pIC50: −log10 of the molar value.
Key:
[1] = target: Human immunodeficiency virus type 1 reverse transcriptase (Human immunodeficiency virus 1, UniProt Q72547, L100I); test: Inhibition of HIV1 reverse transcriptase L100I mutant
[2] = Oral bioavailability in rat at 4 mg/kg, po; format: ADME, organism-based; conditions: in vivo
Outline: (§1)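 Rats dosed orally at 4 mg/kg and intravenously at 2 mg/kg. Plasma parameters were Cmax and AUC, plus t1/2, Vdss and clearance after the IV dose. Apparent oral bioavailability was derived from both routes.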

[3] = system: Human immunodeficiency virus 1; test: Antiviral activity against HIV1 NL4-3 containing reverse transcriptase Y181C mutation infected in human CEM-SS cells assessed as inhibition of virus-induced cytopathic effect; format: functional, organism-based; conditions: Human immunodeficiency virus 1, NL4-3, CEM-SS
[4] = target: Human immunodeficiency virus type 1 reverse transcriptase (Human immunodeficiency virus 1, UniProt Q72547); test: Inhibition of wild type HIV1 reverse transcriptase
[5] = system: Human immunodeficiency virus 1; test: Antiviral activity against wild type HIV1 assessed as inhibition of virus-induced cytopathic effect by cell based assay; format: functional, organism-based
Outline: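 Cell-based cytoprotection assay. The endpoint is EC50, the concentration giving 50% inhibition of the virus-induced cytopathic effect. Virus and cells were either HIV-1RF in CEM-SS cells or HIV-1IIIB in MT-4 cells.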

[6] = target: Human immunodeficiency virus type 1 reverse transcriptase (Human immunodeficiency virus 1, UniProt Q72547, V106A); test: Inhibition of HIV1 reverse transcriptase V106A mutant
[7] = Toxicity in human CEM-SS cells; format: cell-based; conditions: read-out: TC50 (the source's name)
[8] = Volume of distribution at steady state in rat at 4 mg/kg, po or 2 mg/kg, iv; format: ADME, organism-based; conditions: in vivo, read-out: Vdss; outline: as §1
[9] = Clearance in rat at 4 mg/kg, po or 2 mg/kg, iv; format: ADME, organism-based; conditions: in vivo; outline: as §1
[10] = Cmax in rat at 4 mg/kg, po; format: ADME, organism-based; parameters: dose 4 mg/kg, route oral; conditions: in vivo; outline: as §1
[11] = AUC in rat at 4 mg/kg, po or 2 mg/kg, iv; format: ADME, organism-based; conditions: plasma; outline: as §1
[12] = system: Human immunodeficiency virus 1; test: Antiviral activity against wild type HIV1 NL4-3 infected in human CEM-SS cells assessed as inhibition of virus-induced cytopathic effect; format: functional, organism-based; conditions: Human immunodeficiency virus 1, NL4-3, CEM-SS
[13] = Half life in rat at 2 mg/kg, iv; format: ADME, organism-based; parameters: dose 2 mg/kg, route intravenous; conditions: in vivo; outline: as §1
[14] = target: Human immunodeficiency virus type 1 reverse transcriptase (Human immunodeficiency virus 1, UniProt Q72547, Y188L); test: Inhibition of HIV1 reverse transcriptase Y188L mutant
[15] = system: Human immunodeficiency virus 1; test: Antiviral activity against HIV1 NL4-3 containing reverse transcriptase K103N mutation infected in human CEM-SS cells assessed as inhibition of virus-induced cytopathic effect; format: functional, organism-based; conditions: Human immunodeficiency virus 1, NL4-3, CEM-SS

| pIC50 [4] | pEC50 [5] | SMILES | other results |
| --- | --- | --- | --- |
| 7.15 | 8.00 | CN(Cc1ccc2occc2c1)c1nc(O)nc(Nc2c(F)cc(F)cc2-c2ccccc2)n1 | – |
| 7.10 | 8.15 | Cc1cccc(-c2ccoc2)c1Nc1nc(O)nc(N(C)Cc2ccc3occc3c2)n1 | – |
| 7.05 | 6.89 | Cc1cccc(-c2ccccc2)c1Nc1nc(O)nc(N(C)Cc2ccc3c(c2)OCO3)n1 | – |
| 4.63 | 5.40 | Cc1cccc(-c2ccccc2)c1Nc1nc(O)nc(OCc2ccc3occc3c2)n1 | – |
| < 4.00 | – | Fc1cccc(-c2ccccc2)c1Nc1nc(Cl)nc(NCc2ccc3occc3c2)n1 | – |
| 5.46 | 5.14 | Oc1nc(NCc2ccc3cc[nH]c3c2)nc(Nc2ccccc2-c2ccccc2)n1 | – |
| 4.40 | < 5.00 | Oc1nc(NCc2ccc3cc[nH]c3c2)nc(Nc2cccc(Br)c2)n1 | – |
| < 4.00 | – | CC(C)(Nc1nc(O)nc(Nc2c(F)cccc2-c2ccccc2)n1)c1ccc2c(c1)OCO2 | – |
| 5.36 | 5.55 | Cc1cccc(-c2ccccc2)c1Nc1nc(O)nc(NCc2ccc3c(c2)OCCCO3)n1 | – |
| 7.15 | 6.70 | Cc1cccc(-c2ccccc2)c1Nc1nc(O)nc(NCc2ccc3occc3c2)n1 | – |
| 7.05 | 6.40 | Oc1nc(NCc2ccc3occc3c2)nc(Nc2c(F)cccc2-c2ccccc2)n1 | – |
| 5.39 | – | CN(Cc1ccc2occc2c1)c1nc(O)nc(Nc2ccccc2N2CCOCC2)n1 | – |
| < 4.00 | – | CCN(Cc1ccc2occc2c1)c1nc(O)nc(Nc2c(F)cccc2-c2ccccc2)n1 | – |

Continued, compound first:

| SMILES | pIC50 [4] | pEC50 [5] | other results |
| --- | --- | --- | --- |
| CN(Cc1ccc2occc2c1)c1nc(O)nc(Nc2c(F)cccc2-c2ccccc2)n1 | 8.10 | 8.30 | pIC50 [1]: 7.33; bioavailability [2]: 38%; pEC50 [3]: 7.00; pIC50 [6]: 5.04; CC50 [7]: > 1000 nM; Vd [8]: 0.35 L/kg; clearance [9]: 5.17 mL/min/kg; Cmax [10]: 3.8 µM; AUC [11]: 12.5 µM·h; pEC50 [12]: 8.22; half-life [13]: 1.45 h; pIC50 [14]: 5.21; pEC50 [15]: < 6.00 |
| Cc1cccc(-c2ccccc2)c1Nc1nc(O)nc(N(C)Cc2ccc3c(c2)CCO3)n1 | 7.26 | 8.52 | pIC50 [1]: 7.15; bioavailability [2]: 44%; pEC50 [3]: 6.70; pIC50 [6]: 4.44; CC50 [7]: > 1000 nM; Vd [8]: 0.32 L/kg; clearance [9]: 4.5 mL/min/kg; Cmax [10]: 6.1 µM; AUC [11]: 15.6 µM·h; pEC50 [12]: 8.22; half-life [13]: 1.4 h; pIC50 [14]: 5.02; pEC50 [15]: < 6.00 |
| Cc1cccc(-c2ccccc2)c1Oc1nc(O)nc(NCc2ccc3occc3c2)n1 | 5.01 | 4.90 | – |
| Cc1cccc(-c2ccccc2)c1Oc1nc(N)nc(NCc2ccc3occc3c2)n1 | < 4.00 | < 4.30 | – |
| COc1nc(NCc2ccc3occc3c2)nc(Nc2c(C)cccc2-c2ccccc2)n1 | 5.59 | 5.52 | – |
| Oc1nc(NCc2ccc3cc[nH]c3c2)nc(Nc2cccc(Oc3ccccc3)c2)n1 | < 4.00 | < 5.00 | – |
| Cc1cccc(-c2ccccc2)c1Nc1nc(O)nc(NCc2ccc3cc[nH]c3c2)n1 | 6.30 | 6.05 | – |
| Cc1cccc(-c2ccccc2)c1Nc1nc(O)nc(NCc2ccc3c(ccn3S(C)(=O)=O)c2)n1 | < 4.00 | < 5.00 | – |
| Cc1cccc(-c2ccccc2)c1N(C)c1nc(O)nc(NCc2ccc3occc3c2)n1 | 5.29 | 5.82 | – |
| Cc1cccc(-c2ccccc2)c1Nc1nc(O)nc(N(C)Cc2ccc3occc3c2)n1 | 7.08 | 6.92 | – |
| O=C1Nc2ccc(Cl)cc2[C@@](C#CC2CC2)(C(F)(F)F)O1 [EFAVIRENZ] | – | – | pEC50 [3]: 8.30; CC50 [7]: > 1000 nM; pEC50 [15]: < 6.00 |
| Cc1ccnc2c1NC(=O)c1cccnc1N2C1CC1 [NEVIRAPINE] | – | – | pEC50 [3]: < 6.00; CC50 [7]: > 1000 nM; pEC50 [12]: 6.70; pEC50 [15]: < 6.00 |

From ChEMBL document CHEMBL1268932, “Discovery and SAR of a series of 4,6-diamino-1,3,5-triazin-2-ol as novel non-nucleoside reverse transcriptase inhibitors of HIV-1” (Bioorg Med Chem Lett, 2010)
